Laboratory results: ChEMBL document CHEMBL5678802, “Small-molecule p21-activated kinase inhibitor PF-3758309 is a potent inhibitor of oncogenic signaling and tumor growth” (Proc Natl Acad Sci U S A, 2010)
Calls of active or inactive are those of the source. No cut-off for these calls is given here.

Columns and labels:
NCI-H1838 = test: Antiproliferative activity against human NCI-H1838 cells assessed as inhibition of cell proliferation incubated for 3 days by CellTiter-Glo Luminescent Cell Viability Assay; type: functional, cell-based; settings: NCI-H1838, 72 h
Summary of the method: (§1)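 Cells of each line were plated in 384-well plates on day 1 and exposed to compound from day 2 for 3 days. On day 5 all medium was aspirated. Viable cell number was read by CellTiter-Glo luminescence, which quantifies cellular ATP.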

NCI-H2347 = test: Antiproliferative activity against human NCI-H2347 cells assessed as inhibition of cell proliferation incubated for 3 days by CellTiter-Glo Luminescent Cell Viability Assay; type: functional, cell-based; settings: NCI-H2347, 72 h; summary of the method: as §1
HCT-116 = test: Downregulation of camptothecin-induced p21 waf1/cip1 level in human HCT-116 cells at 1 uM preincubated with compound for 15 mins followed by camptothecin stimulation and measured after 20 hrs by Western blot analysis; type: functional, cell-based; settings: time 20.25 hrs
[1] = target: T1, Receptor-type tyrosine-protein kinase FLT3 (Homo sapiens, UniProt P36888); test: Inhibition of human FLT3 in presence of ATP by cellular assay
T1 sequence (P36888 whole entry): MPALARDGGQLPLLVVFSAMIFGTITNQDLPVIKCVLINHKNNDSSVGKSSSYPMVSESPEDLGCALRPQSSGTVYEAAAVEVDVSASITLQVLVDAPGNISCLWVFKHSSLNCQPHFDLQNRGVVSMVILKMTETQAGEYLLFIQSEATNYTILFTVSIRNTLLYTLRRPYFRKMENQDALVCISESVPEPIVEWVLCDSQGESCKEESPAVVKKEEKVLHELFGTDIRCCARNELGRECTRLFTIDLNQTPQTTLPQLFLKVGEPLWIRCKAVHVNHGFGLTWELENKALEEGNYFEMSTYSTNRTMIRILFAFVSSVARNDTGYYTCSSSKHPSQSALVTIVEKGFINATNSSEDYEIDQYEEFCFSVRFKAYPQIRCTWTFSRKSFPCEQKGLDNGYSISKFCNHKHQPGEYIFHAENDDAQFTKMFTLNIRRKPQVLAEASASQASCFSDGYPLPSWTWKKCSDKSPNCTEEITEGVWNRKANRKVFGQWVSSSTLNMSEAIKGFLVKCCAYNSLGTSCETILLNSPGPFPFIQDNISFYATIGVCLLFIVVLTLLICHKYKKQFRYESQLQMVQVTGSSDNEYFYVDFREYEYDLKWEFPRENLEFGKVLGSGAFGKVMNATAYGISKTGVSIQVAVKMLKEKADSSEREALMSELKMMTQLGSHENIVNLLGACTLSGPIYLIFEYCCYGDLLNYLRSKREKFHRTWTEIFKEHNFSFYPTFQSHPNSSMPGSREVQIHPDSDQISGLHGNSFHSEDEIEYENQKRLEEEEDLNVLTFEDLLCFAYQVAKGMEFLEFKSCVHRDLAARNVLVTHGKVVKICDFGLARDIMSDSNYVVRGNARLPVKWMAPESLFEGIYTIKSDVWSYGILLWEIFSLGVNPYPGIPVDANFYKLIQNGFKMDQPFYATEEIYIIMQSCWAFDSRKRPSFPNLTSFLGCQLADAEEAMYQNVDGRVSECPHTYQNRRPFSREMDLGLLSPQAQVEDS

COLO 205 [2] = test: Inhibition of anchorage independent cell growth in human COLO 205 cells incubated for 6 days by Alamar blue reagent based fluorescence plate reader analysis; type: functional; settings: COLO 205, 144 h
Summary of the method: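 Soft-agar colony formation: bottom layer 0.5% agar (2× DMEM with 1% agarose, 1:1), top layer 0.35% agar holding 4,000 cells; layers set 20–30 min at room temperature, then 1× DMEM containing compound added on top. Incubated 6 days; Alamar blue added and fluorescence read at 540 nm.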

[3] = target: RAC-gamma serine/threonine-protein kinase (Homo sapiens, UniProt Q9Y243); test: Inhibition of human AKT3 assessed as inhibition constant in presence of ATP
Chain of RAC-gamma serine/threonine-protein kinase (Q9Y243 whole entry): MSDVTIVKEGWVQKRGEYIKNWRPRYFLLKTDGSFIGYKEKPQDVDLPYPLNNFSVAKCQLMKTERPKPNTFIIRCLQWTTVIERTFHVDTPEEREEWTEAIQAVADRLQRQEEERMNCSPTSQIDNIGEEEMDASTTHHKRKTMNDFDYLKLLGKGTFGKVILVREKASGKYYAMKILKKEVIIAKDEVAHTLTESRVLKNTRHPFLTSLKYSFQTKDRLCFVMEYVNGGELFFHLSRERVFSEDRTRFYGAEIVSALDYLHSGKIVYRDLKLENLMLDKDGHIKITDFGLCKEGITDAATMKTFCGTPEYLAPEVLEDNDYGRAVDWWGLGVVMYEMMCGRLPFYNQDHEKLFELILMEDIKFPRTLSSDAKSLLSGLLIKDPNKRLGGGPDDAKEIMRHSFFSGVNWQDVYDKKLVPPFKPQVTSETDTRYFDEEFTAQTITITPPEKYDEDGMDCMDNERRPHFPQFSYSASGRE

COLO 205 [4] = test: Antitumor activity against human COLO 205 cells xenografted in nude mouse assessed as tumor growth inhibition at 20 mg/kg, po administered once daily for 9 to 18 days relative to control; type: functional; settings: time 9-18 day, read-out: TGI
Summary of the method: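 Tumor cells were implanted s.c. into the right flank of female nu/nu nude mice aged 6–8 weeks. Animals were randomized into treatment groups once tumors were established (example: day 8 postimplant, about 170 mm3, animals >22 g). Compound in 0.5% methylcellulose was given by oral gavage. Tumors were measured with calipers two to three times per week.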

[5] = target: T2, Serine/threonine-protein kinase D1 (Homo sapiens, UniProt Q15139); test: Inhibition of human PKCmu assessed as inhibition constant in presence of ATP
T2 sequence (Q15139 whole entry): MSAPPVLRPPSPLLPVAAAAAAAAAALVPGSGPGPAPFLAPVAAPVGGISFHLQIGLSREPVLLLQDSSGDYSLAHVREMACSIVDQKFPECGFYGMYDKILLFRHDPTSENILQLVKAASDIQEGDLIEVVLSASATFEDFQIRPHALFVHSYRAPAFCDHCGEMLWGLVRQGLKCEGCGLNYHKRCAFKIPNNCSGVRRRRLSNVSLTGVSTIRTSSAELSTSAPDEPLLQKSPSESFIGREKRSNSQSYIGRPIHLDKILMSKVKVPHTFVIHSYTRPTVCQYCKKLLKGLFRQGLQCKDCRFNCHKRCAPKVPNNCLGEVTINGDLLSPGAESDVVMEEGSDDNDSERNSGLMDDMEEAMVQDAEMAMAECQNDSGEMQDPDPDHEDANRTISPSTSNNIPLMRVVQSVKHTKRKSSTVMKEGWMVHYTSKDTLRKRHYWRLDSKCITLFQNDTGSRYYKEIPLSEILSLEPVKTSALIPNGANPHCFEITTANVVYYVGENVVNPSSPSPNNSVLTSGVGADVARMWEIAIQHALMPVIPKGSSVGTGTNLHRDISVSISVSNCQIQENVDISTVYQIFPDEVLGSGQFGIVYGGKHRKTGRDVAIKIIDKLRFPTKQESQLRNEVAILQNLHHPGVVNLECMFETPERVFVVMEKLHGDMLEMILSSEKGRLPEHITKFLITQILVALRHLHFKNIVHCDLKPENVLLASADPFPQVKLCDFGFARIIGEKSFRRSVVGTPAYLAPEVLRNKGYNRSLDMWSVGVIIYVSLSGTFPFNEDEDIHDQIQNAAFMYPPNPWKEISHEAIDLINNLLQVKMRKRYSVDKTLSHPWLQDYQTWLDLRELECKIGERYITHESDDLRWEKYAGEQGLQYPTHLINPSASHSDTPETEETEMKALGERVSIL

NCI-H1355 = test: Inhibition of anchorage independent cell growth in human NCI-H1355 cells incubated for 6 days by Alamar blue reagent based fluorescence plate reader analysis; type: functional; settings: NCI-H1355, 144 h
[6] = Antiproliferative activity against human PL45 cells assessed as inhibition of cell proliferation incubated for 3 days by CellTiter-Glo Luminescent Cell Viability Assay; type: functional, cell-based; settings: PL45, 72 h; summary of the method: as §1

With `Cc1nc(Nc2n[nH]c3c2CN(C(=O)N[C@H](CN(C)C)c2ccccc2)C3(C)C)c2sccc2n1` [PF-03758309] as the molecule, how does the IC50 (NCI-H1838) read?
The IC50 was 5.5 nM.

What about the IC50 (NCI-H2347) of the same molecule?
The IC50 was 2 nM.

What about the Activity (HCT-116) of the same molecule?
Its Activity is “Active”.

And the IC50 [1]?
Its IC50 is 407 nM.

And the IC50 (COLO 205 [2])?
Its IC50 is 140 nM.

What about the Ki [3] of the same molecule?
Its Ki is 172 nM.

And the inhibition in vivo at 20 mg/kg (COLO 205 [4])?
Its inhibition in vivo at 20 mg/kg is 106%.

And the Ki [5]?
Its Ki is 21 nM.

And the IC50 (NCI-H1355)?
Its IC50 is 14.2 nM.

And the IC50 [6]?
Its IC50 is 53 nM.
